Measured values reported in publication PMC3502708 (Journal of molecular biology, 2012).

Assays:
MORF PHD1/2 fingers [1] = target: T1, MORF PHD1/2 fingers (Homo sapiens, UniProt Q8WYB5); experiment: NMR titration; assay type: binding; conditions: for Chemical shift changes / binding of MORF PHD1/2 by NMR (in words): 0.1 mM 15N-labeled PHD1/2, 298K
T1 sequence (Q8WYB5 211-329): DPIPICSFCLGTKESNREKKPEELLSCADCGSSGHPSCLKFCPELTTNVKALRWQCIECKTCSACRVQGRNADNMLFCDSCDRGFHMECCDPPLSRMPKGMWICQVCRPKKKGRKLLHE

[2] = test system: endogenous H3K14ac / histone H3 in HEK293 cells; assay type: cell-based; conditions: TSA 3 μM, 6 h prior to harvesting, Flag-N-MORF IP
Procedure, shortened: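 HEK293 cells were seeded at 300,000 per 6 cm dish and lipofection-transfected with Flag-tagged MORF N-terminal constructs (aa 1–352, or aa 1–215 lacking PHD1/2). After about 48 h, cells were lysed in buffer with 150 mM KCl and immunoprecipitated on anti-Flag M2 agarose. Beads were washed extensively and eluted in 50 mM phosphoric acid. Blots were probed with anti-Flag, anti-H3K14ac and anti-H3. Where indicated, TSA (3 μM) was added to the medium 6 h before harvest.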

MOZ PHD1/2 fingers = MOZ PHD1/2 fingers (Homo sapiens, UniProt Q92794); experiment: Tryptophan fluorescence binding, MOZ PHD1/2; conditions: as seen in NMR and fluorescence assays
[3] = target: double PHD fingers of DPF3; conditions: read-out: Kd, double PHD fingers of DPF3; ref [31]; cited from earlier work
ING5 PHD finger = conditions: ref [13]; cited from earlier work
MORF PHD1/2 fingers [4] = target: T1, MORF PHD1/2 fingers; experiment: Tryptophan fluorescence binding, MORF PHD1/2; conditions: 25 °C, H3un vs acetylated peptides

MOZ PHD1/2 fingers, sequence (Q92794 207-318): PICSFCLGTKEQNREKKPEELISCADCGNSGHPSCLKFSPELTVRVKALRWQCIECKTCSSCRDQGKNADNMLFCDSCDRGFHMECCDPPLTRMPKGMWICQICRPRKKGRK

Compound: C[C@H](N)C(=O)N[C@@H](CCCNC(=N)N)C(=O)N[C@H](C(=O)N[C@@H](CCCC[N+](C)(C)C)C(=O)N[C@@H](CCC(N)=O)C(=O)N[C@H](C(=O)N[C@@H](C)C(=O)N[C@@H](CCCNC(=N)N)C(=O)N[C@@H](CCCCN)C(=O)N[C@@H](CO)C(=O)N[C@H](C(=O)NCC(=O)O)[C@@H](C)O)[C@@H](C)O)[C@@H](C)O [H3K4me3]
- Chemical shift changes / binding of MORF PHD1/2 by NMR (in words) (MORF PHD1/2 fingers [1]; 1H,15N HSQC titration): small changes in the NMR spectra of PHD1/2
- Affinity of MORF PHD1/2 relative to H3un or H3K9ac (MORF PHD1/2 fingers [1]; NMR titration, 298K): three orders of magnitude lower than affinity of this protein toward H3un or H3K9ac

Compound: CC(=O)NCCCC[C@H](N)C(=O)O [acetylated lysine amino acid, reference compound]
- Chemical shift changes / binding of MORF PHD1/2 by NMR (in words) (MORF PHD1/2 fingers [1]; 1H,15N HSQC titration): lack of any significant resonance perturbations

Compound: CC(/C=C/C(=O)NO)=C\[C@@H](C)C(=O)c1ccc(N(C)C)cc1 [trichostatin A (TSA), trichostatin A, reference compound]
- Effect on association of N-MORF with histone H3 [2]: enhanced the association of N-MORF with histone H3

Compound: H3 (3–10): peptide comprising amino acids Thr3-Ser10 but missing Ala1 and Arg2 (TKQTARKS)
- Chemical shift changes of MORF PHD1/2 with 5-fold excess of peptide (in words) (MORF PHD1/2 fingers [1]; 1H,15N HSQC, 298K, 5-fold excess of H3 (3–10)): no changes in the NMR spectra of PHD1/2

Compound: H3 peptide (amino acids 1–20): longer unmodified H3 peptide (amino acids 1–20)
- Chemical shift changes / binding of MORF PHD1/2 by NMR (in words) (MORF PHD1/2 fingers [1]; 1H,15N HSQC titration): induced similar resonance perturbations

Compound: H3un: peptide corresponding to amino acids 1–12 of unmodified histone H3 (NMR); length for fluorescence not printed
- Affinity of MOZ PHD1/2 relative to H3K14ac and H3K9ac (MOZ PHD1/2 fingers): two to three fold weaker
- Binding of MORF PHD1/2 by NMR, short peptide (in words) (MORF PHD1/2 fingers [1]; 1H,15N HSQC titration, 298K, short peptide, amino acids 1–12): Substantial chemical shift changes
- Kd [3]: 2000 nM
- Binding to ING5 PHD finger (in words) (ING5 PHD finger): does not associate with H3un
- Affinity of MORF PHD1/2 relative to H3K9ac and H3K14ac (MORF PHD1/2 fingers [4]): two to three fold weaker

Compound: H4 peptide (residues 1–23): H4 peptide (residues 1–23) [reference compound]
- Chemical shift changes / binding of MORF PHD1/2 by NMR (in words) (MORF PHD1/2 fingers [1]; 1H,15N HSQC titration): unable to trigger chemical shift changes in MORF PHD1/2
